Target: Human integrin αvβ3 receptor (Homo sapiens, UniProt P05106+P06756)
Type: binding
Conditions: for IC50: SD; for increase of IC50 compared to the free ligand 1: αvβ3, biotinylated vitronectin binding, from Table 1
Method in brief: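 Immobilized integrin αvβ3 incubated with test compound at graded concentrations (10−12 to 10−5) together with biotinylated vitronectin (1 μg mL−1); bound vitronectin measured. IC50 taken from the inhibition of vitronectin binding, reported as arithmetic mean ± SD of triplicate determinations.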

Chain of Human integrin αvβ3 receptor (P06756 31-992 limits assumed): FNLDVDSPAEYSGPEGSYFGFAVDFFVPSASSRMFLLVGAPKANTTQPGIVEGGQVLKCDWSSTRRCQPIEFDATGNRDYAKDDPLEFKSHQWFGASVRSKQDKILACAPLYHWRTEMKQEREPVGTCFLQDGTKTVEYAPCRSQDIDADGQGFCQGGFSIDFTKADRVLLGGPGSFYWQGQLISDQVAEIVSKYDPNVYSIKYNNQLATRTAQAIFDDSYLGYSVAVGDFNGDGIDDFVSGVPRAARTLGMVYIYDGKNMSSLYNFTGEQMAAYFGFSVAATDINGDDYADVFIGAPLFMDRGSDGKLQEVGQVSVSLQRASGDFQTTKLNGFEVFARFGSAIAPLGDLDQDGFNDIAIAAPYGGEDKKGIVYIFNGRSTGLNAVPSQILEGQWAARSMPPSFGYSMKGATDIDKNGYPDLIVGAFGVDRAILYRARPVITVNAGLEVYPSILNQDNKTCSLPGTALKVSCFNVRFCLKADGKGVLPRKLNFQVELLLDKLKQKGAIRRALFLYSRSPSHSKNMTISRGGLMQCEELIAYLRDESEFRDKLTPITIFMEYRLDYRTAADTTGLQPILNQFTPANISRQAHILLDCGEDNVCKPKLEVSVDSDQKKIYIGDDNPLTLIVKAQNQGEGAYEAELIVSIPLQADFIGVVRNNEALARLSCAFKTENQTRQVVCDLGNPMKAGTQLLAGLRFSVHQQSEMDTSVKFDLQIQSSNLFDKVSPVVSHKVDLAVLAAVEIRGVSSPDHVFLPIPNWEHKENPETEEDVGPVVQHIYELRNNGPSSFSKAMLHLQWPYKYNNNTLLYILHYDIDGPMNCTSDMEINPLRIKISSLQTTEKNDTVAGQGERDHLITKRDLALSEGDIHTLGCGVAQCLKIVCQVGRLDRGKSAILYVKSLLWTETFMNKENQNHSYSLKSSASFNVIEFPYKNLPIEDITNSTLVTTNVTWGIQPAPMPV
Chain of Human integrin αvβ3 receptor (P05106 27-718 limits assumed): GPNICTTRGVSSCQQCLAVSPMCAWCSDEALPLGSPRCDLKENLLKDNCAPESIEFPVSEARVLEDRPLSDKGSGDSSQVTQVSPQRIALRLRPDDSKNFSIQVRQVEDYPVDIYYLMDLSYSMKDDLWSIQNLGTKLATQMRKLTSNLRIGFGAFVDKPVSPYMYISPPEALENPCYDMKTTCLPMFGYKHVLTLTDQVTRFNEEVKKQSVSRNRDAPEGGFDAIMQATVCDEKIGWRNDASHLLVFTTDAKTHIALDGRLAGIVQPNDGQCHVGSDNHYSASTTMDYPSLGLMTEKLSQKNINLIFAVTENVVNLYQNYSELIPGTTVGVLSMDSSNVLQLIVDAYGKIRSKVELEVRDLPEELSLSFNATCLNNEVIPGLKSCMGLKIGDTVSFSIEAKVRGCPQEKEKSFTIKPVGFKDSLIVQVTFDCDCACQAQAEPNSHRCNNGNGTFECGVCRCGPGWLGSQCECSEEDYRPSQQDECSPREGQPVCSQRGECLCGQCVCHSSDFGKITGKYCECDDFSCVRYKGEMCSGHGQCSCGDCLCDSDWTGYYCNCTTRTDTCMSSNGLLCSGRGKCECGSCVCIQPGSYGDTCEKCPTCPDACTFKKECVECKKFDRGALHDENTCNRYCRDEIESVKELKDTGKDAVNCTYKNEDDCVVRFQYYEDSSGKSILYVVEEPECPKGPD

`CC(=O)O[C@H]1C(=O)[C@@]2(C)[C@H]([C@H](OC(=O)c3ccccc3)[C@]3(O)C[C@H](OC(=O)[C@H](OC(=O)N(C)CCN(C)C(=O)OCc4ccc(NC(=O)[C@H](C)NC(=O)[C@@H](NC(=O)CCc5cn(CCOCCOCCOCCOCC(=O)NCc6ccc(CN7C(=O)[C@H]8CC(=O)N[C@@H](CCCNC(=N)N)C(=O)NCC(=O)N[C@@H](CC(=O)O)C(=O)NC[C@H]7C(=O)N8)cc6)nn5)C(C)C)cc4)[C@@H](NC(=O)c4ccccc4)c4ccccc4)C(C)=C1C3(C)C)[C@]1(OC(C)=O)CO[C@@H]1C[C@@H]2O` [compound 5, cyclo[DKP‐RGD]‐Val‐Ala‐PTX (aliphatic scaffold)] was tested, and the IC50 was 14.8 ± 3.9 nM and the “increase of IC50 compared to the free ligand 1” value was 3 fold.

Molecule `CC(=O)O[C@H]1C(=O)[C@@]2(C)[C@H]([C@H](OC(=O)c3ccccc3)[C@]3(O)C[C@H](OC(=O)[C@H](OC(=O)N(C)CCN(C)C(=O)OCc4ccc(NC(=O)[C@H](C)NC(=O)[C@@H](NC(=O)Cc5cc(OCCNC(=O)Cc6cc(OCc7cn(CCOCCOCCOCCOCC(=O)NCc8ccc(CN9C(=O)[C@H]%10CC(=O)N[C@@H](CCCNC(=N)N)C(=O)NCC(=O)N[C@@H](CC(=O)O)C(=O)NC[C@H]9C(=O)N%10)cc8)nn7)cc(OCc7cn(CCOCCOCCOCCOCC(=O)NCc8ccc(CN9C(=O)[C@H]%10CC(=O)N[C@@H](CCCNC(=N)N)C(=O)NCC(=O)N[C@@H](CC(=O)O)C(=O)NC[C@H]9C(=O)N%10)cc8)nn7)c6)cc(OCCNC(=O)Cc6cc(OCc7cn(CCOCCOCCOCCOCC(=O)NCc8ccc(CN9C(=O)[C@H]%10CC(=O)N[C@@H](CCCNC(=N)N)C(=O)NCC(=O)N[C@@H](CC(=O)O)C(=O)NC[C@H]9C(=O)N%10)cc8)nn7)cc(OCc7cn(CCOCCOCCOCCOCC(=O)NCc8ccc(CN9C(=O)[C@H]%10CC(=O)N[C@@H](CCCNC(=N)N)C(=O)NCC(=O)N[C@@H](CC(=O)O)C(=O)NC[C@H]9C(=O)N%10)cc8)nn7)c6)c5)C(C)C)cc4)[C@@H](NC(=O)c4ccccc4)c4ccccc4)C(C)=C1C3(C)C)[C@]1(OC(C)=O)CO[C@@H]1C[C@@H]2O` [compound 9, (cyclo[DKP‐RGD])4‐Val‐Ala‐PTX] has an IC50 of 1.3 ± 0.3 nM.

`CC(=O)O[C@H]1C(=O)[C@@]2(C)[C@H]([C@H](OC(=O)c3ccccc3)[C@]3(O)C[C@H](OC(=O)[C@H](OC(=O)N(C)CCN(C)C(=O)OCc4ccc(NC(=O)[C@H](C)NC(=O)[C@@H](NC(=O)c5ccc(OCc6cn(CCOCCOCCOCCOCC(=O)NCc7ccc(CN8C(=O)[C@H]9CC(=O)N[C@@H](CCCNC(=N)N)C(=O)NCC(=O)N[C@@H](CC(=O)O)C(=O)NC[C@H]8C(=O)N9)cc7)nn6)cc5)C(C)C)cc4)[C@@H](NC(=O)c4ccccc4)c4ccccc4)C(C)=C1C3(C)C)[C@]1(OC(C)=O)CO[C@@H]1C[C@@H]2O` [compound 6, cyclo[DKP‐RGD]‐Val‐Ala‐PTX (aromatic scaffold)] was tested, and the IC50 was 27.3 ± 9.8 nM and the “increase of IC50 compared to the free ligand 1” value was 6 fold.

Molecule `CC(=O)O[C@H]1C(=O)[C@@]2(C)[C@H]([C@H](OC(=O)c3ccccc3)[C@]3(O)C[C@H](OC(=O)[C@H](OC(=O)N(C)CCN(C)C(=O)OCc4ccc(NC(=O)[C@H](C)NC(=O)[C@@H](NC(=O)Cc5cc(OCCNC(=O)Cc6cc(OCc7cn(CCOCCOCCOCCOCC(=O)NCc8ccc(CN9C(=O)[C@H]%10CC(=O)N[C@@H](CCCNC(=N)N)C(=O)NCC(=O)N[C@@H](CC(=O)O)C(=O)NC[C@H]9C(=O)N%10)cc8)nn7)cc(OCc7cn(CCOCCOCCOCCOCC(=O)NCc8ccc(CN9C(=O)[C@H]%10CC(=O)N[C@@H](CCCNC(=N)N)C(=O)NCC(=O)N[C@@H](CC(=O)O)C(=O)NC[C@H]9C(=O)N%10)cc8)nn7)c6)cc(OCCNC(=O)c6ccc(OCc7cn(CCOCCOCCOCCOCC(=O)NCc8ccc(CN9C(=O)[C@H]%10CC(=O)N[C@@H](CCCNC(=N)N)C(=O)NCC(=O)N[C@@H](CC(=O)O)C(=O)NC[C@H]9C(=O)N%10)cc8)nn7)cc6)c5)C(C)C)cc4)[C@@H](NC(=O)c4ccccc4)c4ccccc4)C(C)=C1C3(C)C)[C@]1(OC(C)=O)CO[C@@H]1C[C@@H]2O` [compound 8, (cyclo[DKP‐RGD])3‐Val‐Ala‐PTX] has an IC50 of 1.2 ± 0.5 nM.

For `CC(=O)O[C@H]1C(=O)[C@@]2(C)[C@H]([C@H](OC(=O)c3ccccc3)[C@]3(O)C[C@H](OC(=O)[C@H](OC(=O)N(C)CCN(C)C(=O)OCc4ccc(NC(=O)[C@H](C)NC(=O)[C@@H](NC(=O)Cc5cc(OCc6cn(CCOCCOCCOCCOCC(=O)NCc7ccc(CN8C(=O)[C@H]9CC(=O)N[C@@H](CCCNC(=N)N)C(=O)NCC(=O)N[C@@H](CC(=O)O)C(=O)NC[C@H]8C(=O)N9)cc7)nn6)cc(OCc6cn(CCOCCOCCOCCOCC(=O)NCc7ccc(CN8C(=O)[C@H]9CC(=O)N[C@@H](CCCNC(=N)N)C(=O)NCC(=O)N[C@@H](CC(=O)O)C(=O)NC[C@H]8C(=O)N9)cc7)nn6)c5)C(C)C)cc4)[C@@H](NC(=O)c4ccccc4)c4ccccc4)C(C)=C1C3(C)C)[C@]1(OC(C)=O)CO[C@@H]1C[C@@H]2O` [compound 7, (cyclo[DKP‐RGD])2‐Val‐Ala‐PTX], the IC50 was 4 ± 0.1 nM.
